Test results reported in article PMC11539005 (RSC Advances, 2024).
Values joined by “and” are separate entries in the source; they are usually repeats but may differ in a detail not shown here. Equal entries are not always repeated. Each block holds one compound with its values, some of them ahead of it.

Tests used:
MCF-7 = test: MTT anti-proliferative assay on MCF-7; type: cell-based; settings: Homo sapiens, MCF7, read-out: MCF-7 (IC50)
Procedure, shortened: (§1)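 Human MCF-7 and HepG2 cancer cell lines exposed to test compounds. Anti-proliferative IC50 given in μM. Each reported value is the mean of IC50 values from three separate experiments.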

HepG2 = test: MTT anti-proliferative assay on HepG2; type: cell-based; settings: Homo sapiens, HepG2, read-out: HepG2 (IC50)
Procedure, shortened: as §1

WI-38 = test: Safety assay: cytotoxicity against normal human lung cells; type: cell-based
Procedure, shortened: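 Normal human lung WI-38 cells exposed to test compound for in vitro cytotoxicity. IC50 in μM is the mean of IC50 values from three separate experiments. Selectivity index = IC50 in WI-38 / IC50 in MCF-7 or HepG2 cancer cells.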

VEGFR-2 = VEGFR-2 (Homo sapiens, UniProt P35968); test: biochemical
Chain of VEGFR-2 (P35968 20-1356): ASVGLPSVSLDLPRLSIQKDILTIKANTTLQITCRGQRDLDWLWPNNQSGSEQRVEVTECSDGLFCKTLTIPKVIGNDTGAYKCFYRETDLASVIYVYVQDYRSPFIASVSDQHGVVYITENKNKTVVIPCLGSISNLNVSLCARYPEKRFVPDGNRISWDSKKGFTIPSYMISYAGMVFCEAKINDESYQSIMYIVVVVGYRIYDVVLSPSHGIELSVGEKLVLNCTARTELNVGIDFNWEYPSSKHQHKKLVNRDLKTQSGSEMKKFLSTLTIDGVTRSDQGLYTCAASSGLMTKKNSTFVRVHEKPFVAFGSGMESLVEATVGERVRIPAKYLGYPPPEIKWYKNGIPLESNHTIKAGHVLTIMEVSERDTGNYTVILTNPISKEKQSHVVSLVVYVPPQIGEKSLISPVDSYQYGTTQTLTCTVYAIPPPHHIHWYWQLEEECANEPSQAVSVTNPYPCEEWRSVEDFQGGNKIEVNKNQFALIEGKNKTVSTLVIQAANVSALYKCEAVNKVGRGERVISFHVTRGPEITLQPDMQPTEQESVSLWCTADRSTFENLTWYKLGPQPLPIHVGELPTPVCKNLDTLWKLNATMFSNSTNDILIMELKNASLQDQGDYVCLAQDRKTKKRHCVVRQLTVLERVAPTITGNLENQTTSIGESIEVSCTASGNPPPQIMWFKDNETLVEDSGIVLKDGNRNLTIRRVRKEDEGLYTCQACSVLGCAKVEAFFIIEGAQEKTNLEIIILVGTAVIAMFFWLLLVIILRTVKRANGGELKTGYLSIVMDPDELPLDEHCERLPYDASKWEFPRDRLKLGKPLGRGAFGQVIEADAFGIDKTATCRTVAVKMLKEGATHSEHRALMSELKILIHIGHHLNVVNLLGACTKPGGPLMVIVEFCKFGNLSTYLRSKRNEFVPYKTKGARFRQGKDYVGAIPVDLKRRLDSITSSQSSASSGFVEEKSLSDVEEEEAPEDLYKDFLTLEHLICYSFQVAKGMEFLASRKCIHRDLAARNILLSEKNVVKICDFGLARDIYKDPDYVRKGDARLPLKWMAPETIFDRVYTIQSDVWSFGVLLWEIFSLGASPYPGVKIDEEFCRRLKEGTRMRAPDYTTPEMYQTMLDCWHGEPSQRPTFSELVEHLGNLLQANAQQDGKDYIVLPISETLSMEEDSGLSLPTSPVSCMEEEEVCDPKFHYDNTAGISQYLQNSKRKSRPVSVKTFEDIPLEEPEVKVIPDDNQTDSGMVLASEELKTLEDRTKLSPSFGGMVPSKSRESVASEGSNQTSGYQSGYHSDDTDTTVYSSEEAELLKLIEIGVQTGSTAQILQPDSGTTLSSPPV

CDK8 = CDK8 (Homo sapiens, UniProt P49336); test: Kinase profiling test, CDK8; type: biochemical; settings: CDK8 IC50 (mean ± SD)
Chain of CDK8 (P49336 whole entry): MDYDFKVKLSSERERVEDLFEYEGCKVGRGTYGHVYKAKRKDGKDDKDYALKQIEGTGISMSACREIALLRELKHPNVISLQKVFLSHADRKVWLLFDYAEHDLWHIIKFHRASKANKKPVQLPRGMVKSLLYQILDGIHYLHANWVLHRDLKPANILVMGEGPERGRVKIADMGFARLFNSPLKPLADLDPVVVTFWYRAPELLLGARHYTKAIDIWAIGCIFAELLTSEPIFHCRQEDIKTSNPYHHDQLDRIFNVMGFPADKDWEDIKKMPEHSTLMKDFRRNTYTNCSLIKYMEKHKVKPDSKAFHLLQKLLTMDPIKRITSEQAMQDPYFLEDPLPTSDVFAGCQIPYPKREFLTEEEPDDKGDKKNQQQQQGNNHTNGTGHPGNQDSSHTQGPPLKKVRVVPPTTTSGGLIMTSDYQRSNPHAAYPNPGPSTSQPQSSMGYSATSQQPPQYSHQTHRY
Chain of CDK8 (P24863 whole entry partner): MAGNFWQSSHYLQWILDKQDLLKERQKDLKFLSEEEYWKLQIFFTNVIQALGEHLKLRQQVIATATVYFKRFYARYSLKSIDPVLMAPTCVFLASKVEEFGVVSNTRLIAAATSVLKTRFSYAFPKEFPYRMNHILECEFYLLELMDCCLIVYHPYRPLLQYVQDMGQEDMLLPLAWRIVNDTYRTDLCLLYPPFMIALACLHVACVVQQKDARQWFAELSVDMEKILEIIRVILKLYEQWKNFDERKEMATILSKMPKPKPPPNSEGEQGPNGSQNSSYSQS

PIK3α = PIK3α (Homo sapiens, UniProt P42336); test: Kinase profiling test, PIK3α; type: biochemical
Chain of PIK3α (P42336 whole entry): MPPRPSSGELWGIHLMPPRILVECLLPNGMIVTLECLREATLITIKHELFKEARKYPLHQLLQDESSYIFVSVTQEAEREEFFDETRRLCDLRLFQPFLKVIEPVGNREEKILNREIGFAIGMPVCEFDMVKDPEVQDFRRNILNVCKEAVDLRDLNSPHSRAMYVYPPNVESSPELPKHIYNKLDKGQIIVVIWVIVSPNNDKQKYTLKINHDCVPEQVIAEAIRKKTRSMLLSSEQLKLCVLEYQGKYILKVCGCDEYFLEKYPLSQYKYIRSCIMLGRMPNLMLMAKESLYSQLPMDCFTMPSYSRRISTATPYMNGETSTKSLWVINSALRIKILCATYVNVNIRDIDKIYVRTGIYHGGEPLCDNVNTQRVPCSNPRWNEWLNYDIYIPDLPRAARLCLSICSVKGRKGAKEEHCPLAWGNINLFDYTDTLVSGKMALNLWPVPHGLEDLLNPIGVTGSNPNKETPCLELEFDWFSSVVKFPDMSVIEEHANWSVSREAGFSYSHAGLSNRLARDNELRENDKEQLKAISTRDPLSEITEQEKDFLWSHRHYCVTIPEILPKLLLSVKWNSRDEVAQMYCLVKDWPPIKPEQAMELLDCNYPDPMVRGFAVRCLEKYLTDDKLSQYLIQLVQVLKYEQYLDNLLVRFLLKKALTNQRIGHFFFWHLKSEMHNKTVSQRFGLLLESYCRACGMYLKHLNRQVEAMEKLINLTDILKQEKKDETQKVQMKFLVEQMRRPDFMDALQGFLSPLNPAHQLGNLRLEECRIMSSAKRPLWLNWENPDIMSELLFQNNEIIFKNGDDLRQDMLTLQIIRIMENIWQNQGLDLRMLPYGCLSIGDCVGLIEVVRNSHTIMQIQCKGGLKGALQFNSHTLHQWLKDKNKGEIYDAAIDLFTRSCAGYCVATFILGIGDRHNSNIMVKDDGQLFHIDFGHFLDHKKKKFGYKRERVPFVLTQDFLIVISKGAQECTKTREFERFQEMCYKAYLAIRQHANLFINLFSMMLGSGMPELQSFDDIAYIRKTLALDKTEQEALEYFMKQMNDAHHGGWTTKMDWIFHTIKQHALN
Chain of PIK3α (P27986 whole entry partner): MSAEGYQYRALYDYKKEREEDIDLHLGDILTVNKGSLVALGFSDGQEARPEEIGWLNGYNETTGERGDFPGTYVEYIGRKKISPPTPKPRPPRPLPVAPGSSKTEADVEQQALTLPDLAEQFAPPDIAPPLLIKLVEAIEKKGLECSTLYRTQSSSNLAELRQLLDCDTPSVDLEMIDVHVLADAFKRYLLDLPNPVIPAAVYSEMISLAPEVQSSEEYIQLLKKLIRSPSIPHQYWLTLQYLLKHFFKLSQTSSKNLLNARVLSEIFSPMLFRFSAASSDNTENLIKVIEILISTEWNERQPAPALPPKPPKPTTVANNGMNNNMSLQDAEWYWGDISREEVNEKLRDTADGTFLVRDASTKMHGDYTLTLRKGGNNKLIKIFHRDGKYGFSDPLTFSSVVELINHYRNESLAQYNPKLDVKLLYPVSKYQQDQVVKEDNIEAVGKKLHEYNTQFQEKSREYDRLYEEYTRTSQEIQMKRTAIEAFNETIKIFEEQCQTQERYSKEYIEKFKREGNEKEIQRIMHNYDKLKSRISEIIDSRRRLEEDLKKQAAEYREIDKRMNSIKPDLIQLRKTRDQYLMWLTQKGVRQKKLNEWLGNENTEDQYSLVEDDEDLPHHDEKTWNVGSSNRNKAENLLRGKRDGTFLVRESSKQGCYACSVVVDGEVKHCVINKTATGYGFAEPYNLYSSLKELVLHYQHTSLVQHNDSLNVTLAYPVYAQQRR

BRAF = BRAF (Homo sapiens, UniProt P15056); test: Kinase profiling test, BRAF; type: biochemical
EGFR = EGFR (Homo sapiens, UniProt P00533); test: Kinase profiling test, EGFR; type: biochemical
Chain of EGFR (P00533 25-1210): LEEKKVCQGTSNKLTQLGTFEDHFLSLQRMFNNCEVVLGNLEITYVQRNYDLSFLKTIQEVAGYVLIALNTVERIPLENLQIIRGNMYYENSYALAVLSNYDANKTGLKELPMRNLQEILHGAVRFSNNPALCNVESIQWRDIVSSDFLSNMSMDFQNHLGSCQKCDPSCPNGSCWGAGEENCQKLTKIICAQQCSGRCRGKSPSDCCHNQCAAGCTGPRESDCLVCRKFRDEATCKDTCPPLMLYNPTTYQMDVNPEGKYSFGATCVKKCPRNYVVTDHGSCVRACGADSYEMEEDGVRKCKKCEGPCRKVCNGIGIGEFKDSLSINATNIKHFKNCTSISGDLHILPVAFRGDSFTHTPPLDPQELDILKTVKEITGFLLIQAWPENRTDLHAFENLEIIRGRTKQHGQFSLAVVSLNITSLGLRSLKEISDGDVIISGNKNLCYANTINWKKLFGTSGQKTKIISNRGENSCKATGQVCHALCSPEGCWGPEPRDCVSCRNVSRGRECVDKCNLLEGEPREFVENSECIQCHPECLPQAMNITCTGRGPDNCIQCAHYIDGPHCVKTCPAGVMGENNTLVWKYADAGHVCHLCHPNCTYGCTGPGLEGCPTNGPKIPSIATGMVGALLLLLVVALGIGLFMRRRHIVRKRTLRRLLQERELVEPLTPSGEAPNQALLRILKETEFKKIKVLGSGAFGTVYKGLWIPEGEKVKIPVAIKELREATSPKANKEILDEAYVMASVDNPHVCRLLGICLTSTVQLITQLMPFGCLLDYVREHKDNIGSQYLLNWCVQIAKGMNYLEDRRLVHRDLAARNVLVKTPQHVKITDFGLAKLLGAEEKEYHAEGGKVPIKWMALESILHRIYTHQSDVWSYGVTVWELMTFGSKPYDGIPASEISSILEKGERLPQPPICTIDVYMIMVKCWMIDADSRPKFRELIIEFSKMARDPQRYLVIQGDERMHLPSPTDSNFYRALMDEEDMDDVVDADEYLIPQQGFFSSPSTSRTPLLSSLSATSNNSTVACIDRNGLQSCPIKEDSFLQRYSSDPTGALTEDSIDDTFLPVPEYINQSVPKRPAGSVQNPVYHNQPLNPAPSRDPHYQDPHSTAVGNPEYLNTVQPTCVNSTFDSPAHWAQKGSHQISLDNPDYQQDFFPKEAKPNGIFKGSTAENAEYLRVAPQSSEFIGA

MCF-7 cells [1] = test: Cell cycle analysis by flow cytometry; type: cell-based; settings: MCF-7, 0.06 µM, 72 h
MCF-7 cells [2] = test: Apoptosis assay; type: cell-based; settings: MCF-7, 0.06 µM, 72 h
caspase-8 = test: RT-PCR caspase-8 expression in MCF-7 cells; type: cell-based; settings: MCF-7, 0.06 µM; control 1
caspase-9 = test: RT-PCR caspase-9 expression in MCF-7 cells; type: cell-based; settings: MCF-7, 0.06 µM; control 1

SMILES: CC(=O)Nc1ccc(/C(C)=N/N=c2\sc(C(C)=O)nn2-c2ccc(C)cc2)cc1 [Compound 16, N-(4-((E)-1-(((Z)-5-Acetyl-3-(p-tolyl)-1,3,4-thiadiazol-2(3H)-ylidene)hydrazono)ethyl)phenyl) acetamide]
- IC50 (MCF-7): 1250 ± 20 nM
- IC50 (HepG2): 9920 ± 220 nM

SMILES: CC(=O)c1nn(-c2ccc(C)cc2)/c(=N/N=C(\C)c2ccc(NC(=O)c3ccccc3)cc2)s1 [Compound 20b, N-(4-((E)-1-(((Z)-5-Acetyl-3-(p-tolyl)-1,3,4-thiadiazol-2(3H)-ylidene)hydrazono)ethyl)phenyl) benzamide]
- IC50 (MCF-7): 50 ± 10 nM
- IC50 (HepG2): 140 ± 10 nM
- IC50 (WI-38; Homo sapiens, WI-38, read-out: WI-38 IC50): 190 ± 10 nM
- Selectivity index HepG2 (WI-38; SI = IC50 in normal cells (WI-38)/IC50 in HepG2): 1.4
- Selectivity index MCF-7 (WI-38; SI = IC50 in normal cells (WI-38)/IC50 in MCF-7): 3.8
- IC50 (VEGFR-2; VEGFR-2 IC50, mean of three experiments): 51.1 nM and 51 nM
- IC50 (VEGFR-2; VEGFR-2 inhibition): 24 nM
- IC50 (CDK8): 266 ± 58 nM
- IC50 (PIK3α): 2140 ± 95 nM
- IC50 (BRAF): 5840 ± 250 nM
- IC50 (EGFR): 1430 ± 85 nM
- Cell cycle distribution % G2/M (MCF-7 cells [1]; control 13.72): 11.99%
- Cell cycle distribution % S (MCF-7 cells [1]; control 23.91): 18.76%
- Cell cycle distribution % G0-G1 (MCF-7 cells [1]; control 62.37): 69.25%
- Late apoptosis (MCF-7 cells [2]; control 0.24): 15.99%
- Early apoptosis (MCF-7 cells [2]; control 0.61): 18.48%
- Necrosis (MCF-7 cells [2]; control 1.43): 4.14%
- Total apoptosis (MCF-7 cells [2]; untreated 0.85): 34.47%
- Caspase-8 RT-PCR (fold change) (caspase-8): 3.42 fold change and 3.4176 fold change
- Caspase-9 RT-PCR (fold change) (caspase-9): 5.44 fold change and 5.4353 fold change

SMILES: CNC(=O)c1cc(Oc2ccc(NC(=O)Nc3ccc(Cl)c(C(F)(F)F)c3)cc2)ccn1 [Sorafenib, reference compound]
- IC50 (MCF-7): 140 ± 30 nM
- IC50 (HepG2): 130 ± 30 nM

Second part, the compound after the results:

- IC50 (MCF-7): 60 ± 10 nM
- IC50 (HepG2): 130 ± 10 nM
SMILES: CC(=O)c1nn(-c2ccccc2Cl)/c(=N/N=C(\C)c2ccc(NC(=O)c3ccccc3)cc2)s1 [Compound 20a, N-(4-((E)-1-(((Z)-5-Acetyl-3-(2-chlorophenyl)-1,3,4-thiadiazol-2(3H)-ylidene)hydrazono)ethyl)phenyl)benzamide]

- IC50 (MCF-7): 190 ± 10 nM
- IC50 (HepG2): 150 ± 10 nM
SMILES: CCOC(=O)c1nn(-c2cccc(Cl)c2)/c(=N/N=C(\C)c2ccc(NC(=O)c3ccccc3)cc2)s1 [Compound 21a, Ethyl (Z)-5-(((E)-1-(4-benzamidophenyl)ethylidene)hydrazono)-4-(3-chlorophenyl)-4,5-dihydro-1,3,4-thiadiazole-2-carboxylate]

- IC50 (MCF-7): 140 ± 10 nM
- IC50 (HepG2): 130 ± 10 nM
SMILES: CCOC(=O)c1nn(-c2cccc(Cl)c2)/c(=N/N=C(\C)c2ccc(NC(=O)c3ccc(Cl)cc3)cc2)s1 [Compound 21b, Ethyl (Z)-5-(((E)-1-(4-(4-Chlorobenzamido)phenyl)ethylidene)hydrazono)-4-(3-chlorophenyl)-4,5-dihydro-1,3,4-thiadiazole-2-carboxylate]
